From ChEMBL document CHEMBL2069280, “Synthesis and evaluation of sulfonylnitrophenylthiazoles (SNPTs) as thyroid hormone receptor-coactivator interaction inhibitors” (J Med Chem, 2012) come the findings set out here.

A short description of the data set: Permeability of compound by PAMPA at pH 7.4. The data set is classed as ADME. In outline: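 Parallel artificial membrane permeation assay at pH 7.4, read as permeability in 10^-6 cm/s. Mean of a single triplicate experiment.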
A general note: The PAMPA barrier holds no transporters, so it reflects passive diffusion.

In the case of `CS(=O)(=O)c1ccc(C(=O)OCC(=O)NC23CC4CC(CC(C4)C2)C3)cc1[N+](=O)[O-]`, the permeability came out at 167 ×10⁻⁶ cm/s.
The same measure, in the same setting: the figure for `CCCN(C(=O)c1csc(-c2ccc(S(C)(=O)=O)c([N+](=O)[O-])c2)n1)c1ccccc1` is 1620 ×10⁻⁶ cm/s.
Same read-out and setting: the value for `Cc1nc(-c2ccc(S(C)(=O)=O)c([N+](=O)[O-])c2)sc1C(=O)N1CCC(C)CC1` was 912 ×10⁻⁶ cm/s; that for `Cc1nc(-c2ccc(S(C)(=O)=O)c([N+](=O)[O-])c2)sc1C(=O)N1CC2(C)CC1CC(C)(C)C2` (centres undefined) was 1420 ×10⁻⁶ cm/s.
On the same count and under the same terms, the figure for `CC1Cc2ccccc2N1C(=O)c1sc(-c2ccc(S(C)(=O)=O)c([N+](=O)[O-])c2)nc1C(F)(F)F` (centres undefined) is 43 ×10⁻⁶ cm/s; for `CS(=O)(=O)c1ccc(-c2nc(C(F)(F)F)c(C(=O)N3CCc4ccccc4C3)s2)cc1[N+](=O)[O-]` it is 84 ×10⁻⁶ cm/s.
Turning to `CN(Cc1ccccc1F)C(=O)c1sc(-c2ccc(S(C)(=O)=O)c([N+](=O)[O-])c2)nc1C(F)(F)F`, the permeability is 221 ×10⁻⁶ cm/s.
`CN(Cc1ccccc1)C(=O)c1sc(-c2ccc(S(C)(=O)=O)c([N+](=O)[O-])c2)nc1C(F)(F)F` showed a permeability of 1500 ×10⁻⁶ cm/s.
As for `CC1CCN(C(=O)c2sc(-c3ccc(S(C)(=O)=O)c([N+](=O)[O-])c3)nc2C(F)(F)F)CC1`, the Papp (read-out: permeability) stood at 702 ×10⁻⁶ cm/s.
Turning to `CS(=O)(=O)c1ccc(-c2nc(C(F)(F)F)c(C(=O)N3CCCCC3)s2)cc1[N+](=O)[O-]`, the permeability was 791 ×10⁻⁶ cm/s.
Still for that read-out and setting: the figure for `CS(=O)(=O)c1ccc(-c2ncc(C(=O)N3CCCCC3)s2)cc1[N+](=O)[O-]` is 287 ×10⁻⁶ cm/s; for `CS(=O)(=O)c1ccc(-c2nc(-c3ccccc3)c(C(=O)N3CCCCC3)s2)cc1[N+](=O)[O-]` it is 971 ×10⁻⁶ cm/s; for `CCc1nc(-c2ccc(S(C)(=O)=O)c([N+](=O)[O-])c2)sc1C(=O)N1CCCCC1` it is 657 ×10⁻⁶ cm/s.
Still for that read-out and setting: the value for `CS(=O)(=O)c1ccc(-c2ncc(C(=O)NC34CC5CC(CC(C5)C3)C4)s2)cc1[N+](=O)[O-]` was 379 ×10⁻⁶ cm/s.
Still for that read-out and setting: the value for `Cc1nc(-c2ccc(S(C)(=O)=O)c([N+](=O)[O-])c2)sc1C(=O)N1CCCCC1` was 280 ×10⁻⁶ cm/s; that for `CC1(C)CC2CC(C)(CN2C(=O)c2sc(-c3ccc(S(C)(=O)=O)c([N+](=O)[O-])c3)nc2C(F)(F)F)C1` (centres undefined) was 8 ×10⁻⁶ cm/s; that for `CCc1nc(-c2ccc(S(C)(=O)=O)c([N+](=O)[O-])c2)sc1C(=O)N1CC2(C)CC1CC(C)(C)C2` (centres undefined) was 949 ×10⁻⁶ cm/s.
For the compound `CN(Cc1cccc(F)c1)C(=O)c1sc(-c2ccc(S(C)(=O)=O)c([N+](=O)[O-])c2)nc1C(F)(F)F`, the permeability worked out at 271 ×10⁻⁶ cm/s.
Still for that read-out and setting: the value for `CN(Cc1cccc(F)c1)C(=O)c1cnc(-c2ccc(S(C)(=O)=O)c([N+](=O)[O-])c2)s1` was 1030 ×10⁻⁶ cm/s.
